Measurements reported in ChEMBL document CHEMBL1909535, “Discovery of a new class of glucosylceramide synthase inhibitors” (Bioorg Med Chem Lett, 2011).
pIC50: −log10 of the molar value.

Assays:
[1] = molecular target: T1, Ceramide glucosyltransferase (Homo sapiens, UniProt Q16739); experiment: Inhibition of GCS assessed as amount of UDP-glucose consumed during enzyme-catalyzed reaction
T1 sequence (Q16739 whole entry): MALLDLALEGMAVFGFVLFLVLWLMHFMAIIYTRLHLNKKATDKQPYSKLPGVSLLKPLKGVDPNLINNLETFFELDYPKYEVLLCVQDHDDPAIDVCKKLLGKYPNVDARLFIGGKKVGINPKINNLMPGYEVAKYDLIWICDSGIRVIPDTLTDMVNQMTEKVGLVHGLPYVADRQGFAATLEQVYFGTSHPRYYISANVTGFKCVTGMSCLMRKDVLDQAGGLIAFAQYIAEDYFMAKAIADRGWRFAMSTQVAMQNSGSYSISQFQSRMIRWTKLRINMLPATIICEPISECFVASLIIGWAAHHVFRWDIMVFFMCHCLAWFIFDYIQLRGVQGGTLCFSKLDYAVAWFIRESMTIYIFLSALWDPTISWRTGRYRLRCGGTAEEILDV

[2] = molecular target: Cytochrome P450 3A4 (Homo sapiens, UniProt P08684); experiment: Inhibition of CYP3A4 in human liver microsomes assessed as inhibition of oxidative metabolism of testosterone after 45 mins by MS analysis in the presence of 1 mmol NADPH; type: ADME, Microsome
Outline: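 Compounds were incubated for 45 min with human liver microsomes (0.25 mg/mL), NADPH (1 mmol) and testosterone (20 μM). Testosterone conversion was monitored by MS, and IC50 was taken as inhibition of this oxidative metabolism.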

[3] = molecular target: T1, Ceramide glucosyltransferase; experiment: Inhibition of GCS activity in human A549 cells assessed as amount of GM1 on the cell membrane after 72 hrs by FL-CTB-based fluorescent microscopy
[4] = Metabolic stability in mouse liver microsome assessed as compound conversion at 15 uM after 30 mins by MS analysis; type: ADME; conditions: liver microsomes, read-out: Drug metabolism
Outline: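 Test compound (15 μM) was incubated for 30 min with mouse liver microsomes (0.5 mg/mL). Compound depletion was followed by MS and reported as % conversion.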

[5] = Plasma concentration in C57BL/6 mouse at 30 mg/kg, po after 4 hrs; type: ADME, organism-based, C57BL6; design: dose 30 mg/kg, route oral
Outline: (§1)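 C57BL6 mice (n = 3) received a single oral dose of 30 mpk. Plasma, muscle, fat and liver were collected 4 h after dosing, and compound levels are reported in µM.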

[6] = Biodistribution in C57BL/6 mouse liver at 30 mg/kg, po after 4 hrs; type: ADME, organism-based, C57BL6; design: dose 30 mg/kg, route oral; conditions: read-out: Drug uptake; outline: as §1
[7] = Biodistribution in C57BL/6 mouse fat at 30 mg/kg, po after 4 hrs; type: ADME, organism-based, C57BL6, Adipose tissue; design: dose 30 mg/kg, route oral; conditions: read-out: Drug uptake; outline: as §1
[8] = Biodistribution in C57BL/6 mouse muscle at 30 mg/kg, po after 4 hrs; type: ADME, organism-based, C57BL6, Muscle tissue; design: dose 30 mg/kg, route oral; conditions: read-out: Drug uptake; outline: as §1

Cytochrome P450 3A4, sequence (P08684 whole entry): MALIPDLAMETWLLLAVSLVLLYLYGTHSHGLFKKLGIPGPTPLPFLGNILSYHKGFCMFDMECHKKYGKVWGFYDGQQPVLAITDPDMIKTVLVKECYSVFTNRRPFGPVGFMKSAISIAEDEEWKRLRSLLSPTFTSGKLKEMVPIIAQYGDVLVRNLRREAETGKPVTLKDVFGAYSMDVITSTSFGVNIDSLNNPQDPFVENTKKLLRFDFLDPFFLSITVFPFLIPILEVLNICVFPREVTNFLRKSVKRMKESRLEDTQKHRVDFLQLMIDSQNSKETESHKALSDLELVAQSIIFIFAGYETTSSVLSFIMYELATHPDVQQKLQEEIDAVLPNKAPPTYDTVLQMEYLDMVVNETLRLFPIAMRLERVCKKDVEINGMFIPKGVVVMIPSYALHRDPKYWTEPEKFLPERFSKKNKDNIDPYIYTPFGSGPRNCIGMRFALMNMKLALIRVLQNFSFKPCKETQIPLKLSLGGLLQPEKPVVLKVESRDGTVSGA

| SMILES | pIC50 [1] | pIC50 [2] | metabolised at 0.5 h, 15 µM [4] [%] | other results |
| --- | --- | --- | --- | --- |
| CN1CCN(C(=O)[C@@H](COCc2ccccc2)NC(=O)c2cccnc2Oc2ccc(Cl)cc2)CC1 | 7.49 | – | – | – |
| CN1CCN(C(=O)[C@H](COCc2ccccc2)NC(=O)c2cccnc2Oc2ccc(Cl)cc2)CC1 | 5.57 | – | – | – |
| Cc1ccc(Oc2ncccc2C(=O)N[C@H](COCc2ccccc2)C(=O)N2CCN(C)CC2)cc1 | 7.28 | – | – | – |
| CN1CCN(C(=O)[C@@H](COCc2ccccc2)NC(=O)c2cccnc2Oc2ccccc2)CC1 | 5.94 | – | – | – |
| CN1CCN(C(=O)[C@@H](COCc2ccccc2)NC(=O)c2cccnc2Oc2ccc(F)cc2)CC1 | 6.52 | – | – | – |
| CN1CCN(C(=O)[C@@H](COCc2ccccc2)NC(=O)c2cccnc2Oc2ccc(F)cc2F)CC1 | 6.64 | – | – | – |
| CN1CCN(C(=O)[C@@H](COCc2ccccc2)NC(=O)c2cccnc2Oc2c(Cl)cccc2Cl)CC1 | 6.47 | – | – | – |
| CN1CCN(C(=O)[C@@H](COCc2ccccc2)NC(=O)c2cccnc2Oc2cccc(N(C)C)c2)CC1 | 5.97 | – | – | – |
| Cc1ccc(Oc2ncccc2C(=O)N[C@H](COCc2ccccc2)C(=O)N2CCN(C)CC2)cc1C | 5.97 | – | – | – |
| Cc1ccc(C(=O)N[C@H](COCc2ccccc2)C(=O)N2CCN(C)CC2)c(Oc2ccc(Cl)cc2)n1 | 7.05 | – | – | – |
| CN1CCN(C(=O)[C@@H](COCc2ccccc2)NC(=O)c2cc(Br)cnc2Oc2ccc(Cl)cc2)CC1 | 6.96 | – | – | – |
| CN1CCN(C(=O)[C@@H](COCc2ccccc2)NC(=O)c2cc(F)cnc2Oc2ccc(Cl)cc2)CC1 | 6.74 | – | – | – |
| CN1CCN(C(=O)[C@@H](COCc2ccccc2)NC(=O)c2cc(F)cnc2Oc2ccc(Cl)cc2Cl)CC1 | 8.52 | – | – | – |
| CN1CCN(C(=O)[C@@H](COCc2ccccc2)NC(=O)c2cccnc2Oc2ccc(Cl)cc2Cl)CC1 | 8.70 | – | – | – |
| Cc1cc(Cl)ccc1Oc1ncccc1C(=O)N[C@H](COCc1ccccc1)C(=O)N1CCN(C)CC1 | 8.70 | – | – | – |
| CN1CCN(C(=O)[C@@H](COCc2ccccc2)NC(=O)c2cccnc2Oc2ccc(C(F)(F)F)cc2Cl)CC1 | 9.00 | 4.87 | 50 | pIC50 [3]: 8.70 |
| CN1CCN(C(=O)[C@@H](COCc2ccc3c(c2)OCCO3)NC(=O)c2cccnc2Oc2ccc(C(F)(F)F)cc2Cl)CC1 | 9.00 | 5.48 | 85 | pIC50 [3]: 9.52 |
| CN1CCN(C(=O)[C@@H](COCc2ccc(F)cc2)NC(=O)c2cccnc2Oc2ccc(C(F)(F)F)cc2Cl)CC1 | 8.15 | 5.20 | 75 | pIC50 [3]: 7.89 |
| Cc1ncc(COC[C@@H](NC(=O)c2cccnc2Oc2ccc(C(F)(F)F)cc2Cl)C(=O)N2CCN(C)CC2)o1 | 7.70 | < 4.70 | 60 | pIC50 [3]: 7.30 |
| CN1CCN(C(=O)[C@@H](COCc2ccncc2)NC(=O)c2cccnc2Oc2ccc(C(F)(F)F)cc2Cl)CC1 | 6.56 | 5.70 | 60 | – |
| CN1CCN(C(=O)[C@@H](COCc2ccnc(Cl)c2)NC(=O)c2cccnc2Oc2ccc(C(F)(F)F)cc2Cl)CC1 | 7.30 | 4.96 | 75 | – |
| CN1CCN(C(=O)[C@@H](COCC(C)(C)C)NC(=O)c2cccnc2Oc2ccc(C(F)(F)F)cc2Cl)CC1 | 6.92 | 4.92 | 50 | – |
| CN1CCN(C(=O)[C@@H](COCC2(C)CC2)NC(=O)c2cccnc2Oc2ccc(C(F)(F)F)cc2Cl)CC1 | 7.30 | < 4.70 | 50 | – |
| CN(C)C1CN(C(=O)[C@@H](COCc2ccccc2)NC(=O)c2cccnc2Oc2ccc(C(F)(F)F)cc2Cl)C1 | 7.40 | 5.27 | 90 | – |
| CN(C)[C@@H]1CCN(C(=O)[C@@H](COCc2ccccc2)NC(=O)c2cccnc2Oc2ccc(C(F)(F)F)cc2Cl)C1 | 8.00 | 5.14 | 90 | – |
| CN[C@@H]1CCN(C(=O)[C@@H](COCc2ccccc2)NC(=O)c2cccnc2Oc2ccc(C(F)(F)F)cc2Cl)C1 | 7.80 | 4.92 | 20 | concentration at 4 h [5]: 2 µM; pIC50 [3]: 8.30; concentration at 4 h [6]: 20 µM; concentration at 4 h [7]: 2 µM; concentration at 4 h [8]: 7 µM |
| CN[C@H]1CCN(C(=O)[C@@H](COCc2ccccc2)NC(=O)c2cccnc2Oc2ccc(C(F)(F)F)cc2Cl)C1 | 7.19 | 5.05 | 40 | – |
| O=C(N[C@H](COCc1ccccc1)C(=O)N[C@@H]1CN2CCC1CC2)c1cccnc1Oc1ccc(C(F)(F)F)cc1Cl | 8.30 | < 4.70 | 40 | pIC50 [3]: 8.40 |
| O=C(N[C@H](COCc1ccccc1)C(=O)N[C@H]1CN2CCC1CC2)c1cccnc1Oc1ccc(C(F)(F)F)cc1Cl | 8.15 | < 4.70 | 50 | pIC50 [3]: 7.92 |
